From article PMC9303924 (Proceedings of the National Academy of Sciences of the …, 2022)
Entries after “also recorded” stand apart in the source; their conditions may differ. Like-named read-outs stand apart in the source and are kept apart here.

Columns and labels:
McpA-LBD (A36-L277) [1] = biological target: T1, McpA-LBD (A36-L277) (Bacillus velezensis, UniProt A7Z835); assay: Biolayer interferometry; type: binding, Bacillus velezensis SQR9
T1 sequence (A7Z835 36-277): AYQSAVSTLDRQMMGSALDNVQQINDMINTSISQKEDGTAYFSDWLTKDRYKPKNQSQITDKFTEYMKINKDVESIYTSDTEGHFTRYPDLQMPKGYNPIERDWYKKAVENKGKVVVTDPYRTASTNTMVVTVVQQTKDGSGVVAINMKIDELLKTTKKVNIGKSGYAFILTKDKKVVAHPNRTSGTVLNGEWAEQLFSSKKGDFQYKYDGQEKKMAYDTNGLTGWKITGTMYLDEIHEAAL

[2] = test system: McpA/TlpA receptor chimeras in SQR9Δ8mcp; assay: Chemotaxis of McpA receptor chimera strains compared; type: cell-based, Bacillus velezensis SQR9; details: strains with chimeras McpA_distal (M1) and McpA_proximal (M2)
Method in brief: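 Chimeric receptors (McpA or TlpA LBD modules swapped) integrated at amyE of SQR9Δ8mcp; strains grown at 30 °C in low-salt LB. Microfluidic SlipChip run with 13 parallel units as duplicates: channels BSA-coated (10 mg/mL, 5 min); compound, cells and buffer in top, middle and bottom wells; 30 min in the dark. Cells counted by fluorescence microscopy; I30 = Ne/(Ne+Nc); attraction when above 0.6.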

McpA-LBD [3] = details: cited from earlier work
McpA-LBD (A36-L277) [4] = biological target: T1, McpA-LBD (A36-L277); assay: Surface plasmon resonance; type: binding, Bacillus velezensis SQR9; details: SPR, compounds at 200 μM and 2 mM
McpA-LBD [5] = details: cited from earlier work; remark: listed apart in the source

Row | McpA-LBD module on which chemotaxis relies [2] | SMILES | interaction with McpA-LBD observed (McpA-LBD (A36-L277) [1]; BLI) | also measured
1 | sensed by the membrane-proximal module | N[C@@H](Cc1ccc(O)cc1)C(=O)O [Tyrosine] | interaction | 
2 | sensed by the membrane-proximal module | O=C(O)C(=O)O [Oxalic acid] |  | 
3 | sensed by the membrane-proximal module | O=C(O)CCC(=O)O [Succinic acid] |  | 

More lines, now with the values behind:

Row | SMILES | McpA-LBD module on which chemotaxis relies [2] | interaction with McpA-LBD observed (McpA-LBD (A36-L277) [1]; BLI) | also measured
4 | OC[C@H]1OC(O)[C@@H](O)[C@@H](O)[C@@H]1O (stereo partly shown) [Mannose] |  | interaction | 
5 | O=C[C@H](O)[C@@H](O)[C@@H](O)[C@H](O)CO [Galactose] |  |  | direct binding to McpA-LBD (McpA-LBD [3]): no direct binding
6 | C[C@H](O)[C@@H](O)[C@@H](O)[C@H](O)C=O [Fucose] |  | interaction; also recorded: directly bound | binding to McpA-LBD (McpA-LBD (A36-L277) [4]): binding for all ligands, except for serine and fucose
7 | OC[C@@H](O)[C@@H](O)[C@@H](O)CO [Ribitol] |  | interaction; also recorded: directly bound | Kd (McpA-LBD (A36-L277) [1]): 4.36 µM
8 | O=C(O)CC(O)(CC(=O)O)C(=O)O [Citric acid] | sensed by the membrane-proximal module |  | direct binding to McpA-LBD (McpA-LBD [5]): direct binding
9 | O=C(O)CC(O)C(=O)O (stereo not shown) [Malic acid] | sensed by the membrane-proximal module |  | 
10 | O=C[C@H](O)[C@H](O)[C@H](O)CO [Ribose] |  | interaction; also recorded: directly bound | Kd (McpA-LBD (A36-L277) [1]; BLI, McpA-LBD (A36-L277), 25 °C, 1:1 binding model): 1.94 µM
11 | N[C@@H](CCC(=O)O)C(=O)O [Glutamic acid] | sensed by the membrane-proximal module |  | 
12 | N[C@@H](CO)C(=O)O [Serine] |  |  | binding to McpA-LBD (McpA-LBD (A36-L277) [4]): binding for all ligands, except for serine and fucose
13 | N[C@@H](CC(=O)O)C(=O)O [Aspartic acid] | sensed by the membrane-proximal module |  | direct binding to McpA-LBD (McpA-LBD [5]): direct binding
